TPT1 inhibitor: C. albicans TPT1 enzyme inhibition; recombinant caTPT1, FP RNA substrate dephosphorylation; inhibition, % at 5 µM; hit rate 0.81% among 300,000; AID 1962;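 active = inhibition above the mean of all tested compounds plus 3 SD, set per screening campaign, cut at about 24% in these data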;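 also: plate controls were DMSO alone for no effect and ferristatin control at 100 nM for full effect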
CSN inh: blocks human CSN-mediated cullin deneddylation. Q92905. Purified CSN, SCF-Nedd8-OG deneddylation, fluorescence polarization. inhibition, % at 12.5 µM. hit rate 0.38% among 360,000. AID 651999;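 active = pattern-corrected inhibition above about 35%, with an unprinted fluorescence ratio check between 0.5 and 1.5, limit read from the data, passing the limit was not always enough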;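 also: 0% = enzyme with substrate and 100% = substrate without enzyme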
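Material: purified human Csn5 enzyme expressed in HEK293T cells / Medium: Tris buffer pH 7.5, NaCl, DTT, Tween-20, trehalose, ovalbumin / Compound dosing: 12.5 µM single point / Schedule: 90 min incubation of compound, enzyme and substrate at room temperature / Signal: fluorescence polarization of the substrate / Control set: no-enzyme wells high, enzyme-with-substrate wells low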
SENP1 FRET inh: blocks the human SENP1 SUMO protease catalytic domain; recombinant SENP1 catalytic domain, CyPet-SUMO1-YPet FRET cleavage; AID 624204; Q9P0U3; inhibition, % at 10 µM; hit rate 0.21% among 360,000;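 active = inhibition at least 30% at 10 µM, raw YFP signal under a set limit, fluorescence ratio 0.5 to 1.5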;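 also: 0% = enzyme with DMSO and 100% = no enzyme wells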
Target sequence (Q9P0U3 419-644 limits assumed): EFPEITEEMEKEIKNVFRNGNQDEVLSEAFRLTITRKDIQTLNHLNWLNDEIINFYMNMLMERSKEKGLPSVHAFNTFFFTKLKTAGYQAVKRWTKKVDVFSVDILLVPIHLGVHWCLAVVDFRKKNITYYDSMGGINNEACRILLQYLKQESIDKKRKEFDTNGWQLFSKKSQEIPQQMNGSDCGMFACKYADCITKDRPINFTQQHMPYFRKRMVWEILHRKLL
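Test system: recombinant human SENP1 catalytic domain, His6-tagged / Medium: pH 8 Tris buffer with EDTA, NaCl, BME, BSA, NP40, catalase / Also added: SUMO1 FRET substrate flanked by Cypet and Ypet, 25 nM / Times: 50 min reaction at room temperature / Signal: FRET, CFP and YFP emission / Control set: no-enzyme low control and enzyme-plus-DMSO high control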
HNF4A DNA FP: change in binding of human HNF4 alpha to DNA; HNF4a-FITC DNA binding, fluorescence polarization, 1 h; activity change, % at 10 µM; AID 1224865; hit rate 0.3% among 360,000; in the data active = activity change above about 30%, passing the limit was not always enough
Rpn11 block: inhibitors of human proteasome Rpn11; human 26S proteasome, Ub4-pepOG fluorescence polarization; 20S core pre-blocked with epoxomicin; inhibition, % at 20 µM; hit rate 0.59% among 360,000;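 active = inhibition at 20 µM, scaled to each plate's controls, above about 33%, limit read from the data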
Target sequence (O00487 whole entry, looked up): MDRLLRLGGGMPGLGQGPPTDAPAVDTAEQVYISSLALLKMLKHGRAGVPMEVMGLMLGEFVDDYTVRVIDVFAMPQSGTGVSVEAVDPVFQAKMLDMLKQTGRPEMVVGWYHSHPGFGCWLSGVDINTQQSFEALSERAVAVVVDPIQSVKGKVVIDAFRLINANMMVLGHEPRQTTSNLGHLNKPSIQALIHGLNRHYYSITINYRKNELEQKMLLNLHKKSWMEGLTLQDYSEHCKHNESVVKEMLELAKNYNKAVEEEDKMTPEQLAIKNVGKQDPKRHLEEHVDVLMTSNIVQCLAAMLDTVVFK
caTPT1 confirm: TPT1 (C. albicans) inhibition, confirmation; recombinant caTPT1, fluorescence polarization, RNase T1 coupled; AID 2149; hit rate 74% among 2,400; shares compounds with TPT1 inhibitor; inhibition, % at 5 µM;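 active = inhibition above the primary screen limit, the mean inhibition of all tested compounds plus 3 SD, cut at about 25% in these data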
RNase T1 counter: blocks Aspergillus oryzae RNase T1, a TPT1 counter-screen; RNase T1 cleavage, fluorescence polarization, 1536-well; inhibition, % at 5 µM; shares compounds with TPT1 inhibitor; hit rate 83% among 2,400;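 active = inhibition above the solvent-only control well mean plus 3 SD, limit set per screening run, cut at about 23% in these data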;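 also: plate controls were DMSO wells with enzyme for no effect and wells without RNase T1 for full effect; inhibitors block cleavage so intact labeled substrate keeps polarization high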
Target sequence (P00651 whole entry, looked up): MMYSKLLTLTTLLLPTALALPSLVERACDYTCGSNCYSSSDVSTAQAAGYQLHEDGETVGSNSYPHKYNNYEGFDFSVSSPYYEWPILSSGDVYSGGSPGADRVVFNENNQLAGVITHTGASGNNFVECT
Numbers without * were called inactive; . = no result shown. Compounds with a hit are over-represented: about 1.6% of the library has one in this group of screens.

SMILES | TPT1 inhibitor | CSN inh | SENP1 FRET inh | HNF4A DNA FP | Rpn11 block | caTPT1 confirm | RNase T1 counter
CCOc1ccc(-n2c(O)c(/C=C3\C=Nc4ccccc43)c(=O)[nH]c2=O)cc1 | 23 | -1 | 4 | -8 | 36 | . | .
O=C(COc1ccc(Cl)cc1)N(c1ccc(Cl)cc1)C1CN2CCC1CC2 (stereo not drawn) | 3 | -4 | 0 | 3 | 3 | . | .
COc1cc(/C=C2\C(=O)NC(=O)N(c3ccccc3)C2=O)cc(OC)c1O | 51* | 3 | -52 | -1 | 0 | 4 | 11
CCn1c(O)c(C=Nc2ccc(S(N)(=O)=O)cc2)c(=O)n(CC)c1=S | 20 | -5 | -13 | 6 | . | . | .
CC(C)OCCCNC(=O)c1c(N)n(Cc2cccs2)c2nc3ccccc3nc12 | 26* | 7 | 7 | 4 | 18 | 10 | 12
C=CCn1c(O)c(C=Nc2c(C)n(C)n(-c3ccccc3)c2=O)c(=O)[nH]c1=O | 38* | 5 | -7 | 5 | 20 | 18 | 24*
CCCCC(=O)N/N=C/c1c(O)n(CCc2ccccc2)c(=O)[nH]c1=O | 3 | 2 | -2 | 2 | 1 | . | .
Cc1cc(/C=C2\C(=O)NC(=O)N(Cc3ccccc3Cl)C2=O)c(C)n1-c1ccc(C(=O)O)cc1 | 60* | 20 | 45 | -17 | . | 17 | 24*
Cc1ccc(-n2c(O)c(/C=N/NC(=O)c3ccncc3)c(=O)[nH]c2=O)cc1 | 30* | 10 | -50 | 19 | 14 | 47* | 56*
COc1ccc(OC)c(-n2c(O)c(/C=C3\C=Nc4ccccc43)c(=O)[nH]c2=O)c1 | 15 | 5 | -3 | 1 | 20 | . | .
CCCCn1c(O)c(/C=N/NC(=O)c2ccncc2)c(=O)[nH]c1=S | 30* | 27 | -37 | 48* | . | 20 | 29*
CCCNC(=O)c1c(N)n(Cc2ccco2)c2nc3ccccc3nc12 | 15 | . | . | . | . | . | .
COC(=O)C12CCc3c(ccc4cc(OC)ccc34)C1=CC(=O)C2 (stereo not drawn) | . | -4 | -70 | -1 | 1 | . | .
Cc1ccc(N2C(=O)/C(=C/c3ccc(CN(CCC#N)S(C)(=O)=O)o3)C(=O)NC2=S)cc1C | 46* | . | . | . | . | 48* | 57*
CCCCC1C(=O)NC(=S)N(C)C1=O (stereo not drawn) | . | -3 | -3 | 0 | 9 | . | .
Cc1cccc(-n2c(O)c(C=Nc3ccc(S(N)(=O)=O)cc3)c(=O)[nH]c2=O)c1 | 30* | -6 | 2 | -3 | -1 | 8 | 11
C/C(=N\N1CCCCC1c1cccnc1)c1c(O)n(C2CCCCC2)c(=S)[nH]c1=O (stereo not drawn) | 82* | 7 | -15 | 61* | . | 123* | 133*
CC(=O)NC1=C(N2CC2C)C(=O)C(NC(C)=O)=C(N2CC2C)C1=O (stereo not drawn) | . | 6 | 1 | 0 | 2 | . | .
CN(C)P(=O)(N(C)C)N1CC1 | . | -2 | 1 | -3 | -1 | . | .
CCn1c(O)c(C=Nc2cc(Cl)ccc2Cl)c(=O)n(CC)c1=O | 5 | -2 | 2 | 5 | 4 | . | .
COc1ccc(CN2CCN(Cc3ccccc3F)CC2)cc1 | 0 | -3 | 3 | 0 | -2 | . | .
CCOP(=O)(OCC)C(NC(=O)c1ccc(Cl)cc1)=C(Cl)Cl | 49* | 0 | 3 | -1 | -2 | 0 | 5
Oc1ccc2c3c1O[C@H]1c4oc5ccccc5c4C[C@@]4(O)[C@@H](C2)N(CC2CC2)CC[C@]314 | -2 | 3 | 2 | -6 | 1 | . | .
C=CCN1C(=O)/C(=C\c2ccc(N3CCOCC3)o2)C(=O)NC1=S | 108* | 112 | 40* | 56* | . | 120* | 124*
CCc1ccc(N2C(=O)NC(=O)/C(=C/c3ccsc3)C2=O)cc1 | 28* | . | . | . | . | 17 | 24*
SMILES | TPT1 inhibitor | CSN inh | SENP1 FRET inh | HNF4A DNA FP | Rpn11 block | caTPT1 confirm | RNase T1 counter
COC(=O)C1=C(c2cccc(C#N)c2)C[C@@H]2CC[C@H]1N2C(=O)NC1CCCCC1 | . | 2 | 2 | 1 | 8 | . | .
CC1(CCCc2ccc(N(CCCl)CCCl)cc2)NC(=O)NC1=O (stereo not drawn) | . | 2 | 1 | -4 | 0 | . | .
C=C1C(=O)OC2CC(C)C3C=CC(=O)C3(C)C(O)C12 (stereo not drawn) | . | 7 | 3 | 0 | -3 | . | .
CN(C)/C=C1/C(=O)NC(=O)N(CCNc2ncc(C(F)(F)F)cc2Cl)C1=O | 29* | 9 | -94 | 17 | 34 | 24 | 34*
COC(=O)c1ccc(NC(=O)CSc2nc3ccc(N4C(=O)C5C6C=CC(C6)C5C4=O)cc3s2)cc1 (stereo not drawn) | -1 | -7 | 2 | 2 | 4 | . | .
O=c1[nH]c(=O)n(-c2ccc(Cl)cc2)c(O)c1C=Nc1ccc(S(=O)(=O)Nc2nccs2)cc1 | 31* | 12 | 3 | 4 | 14 | 37* | 52*
O=C1NC(=S)NC(=O)C1Cc1ccccc1O | . | -7 | 2 | -2 | -6 | . | .
Cc1cc(OC(=O)N(C)C)nc(-c2ccc(C)c(Cl)c2)n1 | -2 | -5 | 1 | -2 | -1 | . | .
C=CCn1c(=O)c(C=Nc2cccnc2Cl)c(O)n(CCCC)c1=O | 44* | 29 | -10 | 8 | 23 | 13 | 23*
CCOC(=O)c1c(/N=C/c2c(O)n(-c3ccccc3F)c(=S)[nH]c2=O)sc2c1CCCC2 | 38* | 23 | 9 | -5 | . | 86* | 96*
CCOc1ccc(N2C(=O)NC(=O)/C(=C\c3ccc(N4CCCCC4)o3)C2=O)cc1 | 138* | 138 | 24 | 181 | . | 149* | 146*
C=CCN1C(=O)NC(=O)/C(=C/C=C/c2ccccc2)C1=O | . | 3 | 15 | 20 | 30 | . | .
Cc1cccc(N2C(=O)NC(=O)/C(=C/c3ccc([N+](=O)[O-])o3)C2=O)c1 | 28* | . | . | . | . | 17 | 18
Cc1cc(/C=C2\C(=O)NC(=O)N(Cc3ccco3)C2=O)c(C)n1-c1ccc(C(=O)O)cc1 | 25* | 11 | 20 | -11 | 38 | 8 | 10
O=c1c2ccccc2nc(/C=C/c2ccccc2O)n1-c1ccccc1O | 25* | 26 | 49* | 11 | . | 37* | 48*
CN1CCN(c2ccc(/C=C3\C(=O)NC(=S)N(c4cccc(Br)c4)C3=O)o2)CC1 | 132* | 139 | 25 | 128 | . | 152* | 142*
Cc1ccnc(NS(=O)(=O)c2ccc(N=Cc3c(O)n(C)c(=O)n(C)c3=O)cc2)n1 | 85* | -6 | -57 | 4 | 33 | 62* | 77*
C=CCN1CC[C@]23c4c5ccc(O)c4OC2C(O)CC[C@@]3(O)[C@H]1C5 (stereo partly drawn) | . | -1 | -4 | 0 | 1 | . | .
CC(C)CNC(=O)c1c(N)n(Cc2ccco2)c2nc3ccccc3nc12 | 28* | 17 | -18 | 3 | 30 | 16 | 23*
